Data as given in ChEMBL document CHEMBL3868584, “Cerasoidine, a Bis-aporphine Alkaloid Isolated from Polyalthia cerasoides during Screening for Wnt Signal Inhibitors” (J Nat Prod, 2016).
Activity calls are given as the source filed them. The calls are words filed in the database; no cut-off is given here.

Assays:
[1] = Inhibition of Wnt signalling in human STF/293 cells assessed as suppression of TCF/beta-catenin-mediated transcriptional activity after 24 hrs by superTOPflash reporter gene assay; type: cell-based; conditions: STF/293, 24 h
[2] = Cytotoxicity against human STF/293 cells assessed as reduction in cell viability at 2 to 10 uM after 24 hrs by fluorescein diacetate based assay; type: toxicity; conditions: hek293, 24 h
[3] = Inhibition of Wnt signalling in human SW480 cells assessed as decrease in c-myc level after 24 hrs by Western blot analysis; type: cell-based
In short: (§1)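 SW480 colon cancer cells were treated, then whole, cytoplasmic and nuclear lysates were prepared. These were immunoblotted with anti-β-catenin and anti-c-myc antibodies. β-Actin served as the cytoplasmic fraction control and histone H1 as the nuclear fraction control.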

[4] = Inhibition of Wnt signalling in human SW480 cells assessed as decrease in beta-catenin level in nucleus at 20 to 60 uM after 24 hrs by Western blot analysis; type: cell-based; in short: as §1
[5] = Cytotoxicity against human STF/293 cells assessed as reduction in cell viability at 10 to 40 uM after 24 hrs by fluorescein diacetate based assay; type: toxicity; conditions: hek293, 24 h
[6] = Inhibition of Wnt signalling in human STF/293 cells assessed as decrease in beta-catenin levels after 24 hrs by Western blot analysis; type: cell-based
In short: (§2)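 STF/293 cells were exposed to the test agent and lysed. Lysates were immunoblotted for β-catenin, c-myc and PPARδ, with β-actin as the protein loading control.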

[7] = Inhibition of Wnt signalling in human STF/293 cells assessed as decrease in c-myc levels after 24 hrs by Western blot analysis; type: cell-based; in short: as §2
[8] = Cytotoxicity against human STF/293 cells assessed as reduction in cell viability at 0.5 to 2 uM after 24 hrs by fluorescein diacetate based assay; type: toxicity; conditions: hek293, 24 h
[9] = Inhibition of Wnt signalling in human STF/293 cells assessed as decrease in PPARdelta levels after 24 hrs by Western blot analysis; type: cell-based; in short: as §2

Compound | IC50 [1] [µM] | Activity [2] | Activity [8] | other results
COc1ccc2c(c1)C(=O)c1nccc3cc4c(c-2c13)OCO4 [ATHEROSPERMIDINE] | 7.1 | Non-Toxic | – | –
COc1ccc2c(c1)c(-c1c3c4c(cc5c(c4c4ccc(OC)cc14)OCO5)CCN3)c1c3c(cc4c(c32)OCO4)CCN1 [BIDEBILINE E] | 20.2 | – | – | inhibition [3]: Dose-dependent effect; inhibition [4]: Active; Activity [5]: Non-Toxic
O=C1c2ccccc2-c2c3c(cc4ccnc1c24)OCO3 [LIRIODENINE] | 0.6 | – | Non-Toxic | inhibition [6]: Dose-dependent effect; inhibition [7]: Dose-dependent effect; inhibition [9]: Dose-dependent effect
COc1cc2c(cc1O)CCn1c-2cc2ccc(O)c(OC)c2c1=O | 8.7 | Non-Toxic | – | –
COc1cc2c(cc1OC)-c1cc3ccc(OC)c(OC)c3c(=O)n1CC2 | 0.6 | – | Non-Toxic | –
